Measurements taken from ChEMBL document CHEMBL4184298, “Development of Potent Inhibitors of Receptor Tyrosine Kinases by Ligand-Based Drug Design and Target-Biased Phenotypic Screening” (J Med Chem, 2018).
pEC50, pIC50: −log10 of the molar value. Calls of active or inactive are those of the source. The rule behind the calls is not given here.

Tests used:
[1] = system: MV4-11; experiment: Antiproliferative activity against human MV4-11 cells after 5 days by PrestoBlue assay; format: functional, cell-based
[2] = target: Receptor-type tyrosine-protein kinase FLT3 (Homo sapiens, UniProt P36888, D835Y); experiment: Inhibition of human partial length FLT3 D835Y mutant (Q580 to Y969 residues) expressed in bacterial expression system using poly [Glu, Try] 4:1 as substrate in presence of [gamma-33P]ATP
How it was run: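 Recombinant kinase assays were run radiometrically by an outside contract service. Activity was read as 33P incorporation into each kinase's substrate and expressed relative to a DMSO control.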

[3] = target: Epithelial discoidin domain-containing receptor 1 (Homo sapiens, UniProt Q08345); experiment: Inhibition of wild-type human partial length DDR1 (R565 to V876 residues) expressed in bacterial expression system using poly [Glu, Try] 4:1 as substrate in presence of [gamma-33P]ATP
How it was run: (§1)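 Radiometric assay on recombinant kinase: ³³P incorporation into the kinase substrate was measured and activity was expressed relative to a DMSO control.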

[4] = system: MOLM-13; experiment: Antiproliferative activity against human MOLM13 cells after 5 days by PrestoBlue assay; format: functional, cell-based
[5] = target: Platelet-derived growth factor receptor alpha (Homo sapiens, UniProt P16234); experiment: Inhibition of wild-type human partial length PDGFRA (V575 to D1002 residues) expressed in mammalian expression system using poly [Glu, Try] 4:1 as substrate in presence of [gamma-33P]ATP; how it was run: as §1
[6] = target: Epidermal growth factor receptor (Homo sapiens, UniProt P00533); experiment: Inhibition of wild-type human partial length EGFR (R669 to V1011 residues) expressed in bacterial expression system using poly [Glu, Try] 4:1 as substrate in presence of [gamma-33P]ATP; how it was run: as §1
[7] = Selectivity ratio of EC50 for human AXL-negative BT474 cells to EC50 for mouse AXL-positive breast cancer cells; format: functional
How it was run: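 AXL− BT474 and AXL+ cells were each dosed with 8-point half-log series (0.03–100 μM) and read by PrestoBlue at day 5 (n = 2). EC50s were fitted for each line, and the ratio is EC50(AXL−)/EC50(AXL+).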

[8] = system: BT-474; experiment: Antiproliferative activity against human AXL-negative BT474 cells after 5 days by PrestoBlue assay; format: functional, cell-based; details: BT-474, 120 h
How it was run: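 8-point half-log dose–response, 0.03–100 μM. Cell viability read with PrestoBlue reagent at day 5. EC50 calculated from the curves. SD from n = 2. Screened alongside an AXL+ line, with foretinib as the positive control.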

Chain of Epidermal growth factor receptor (P00533 whole entry, the tested form may be a part): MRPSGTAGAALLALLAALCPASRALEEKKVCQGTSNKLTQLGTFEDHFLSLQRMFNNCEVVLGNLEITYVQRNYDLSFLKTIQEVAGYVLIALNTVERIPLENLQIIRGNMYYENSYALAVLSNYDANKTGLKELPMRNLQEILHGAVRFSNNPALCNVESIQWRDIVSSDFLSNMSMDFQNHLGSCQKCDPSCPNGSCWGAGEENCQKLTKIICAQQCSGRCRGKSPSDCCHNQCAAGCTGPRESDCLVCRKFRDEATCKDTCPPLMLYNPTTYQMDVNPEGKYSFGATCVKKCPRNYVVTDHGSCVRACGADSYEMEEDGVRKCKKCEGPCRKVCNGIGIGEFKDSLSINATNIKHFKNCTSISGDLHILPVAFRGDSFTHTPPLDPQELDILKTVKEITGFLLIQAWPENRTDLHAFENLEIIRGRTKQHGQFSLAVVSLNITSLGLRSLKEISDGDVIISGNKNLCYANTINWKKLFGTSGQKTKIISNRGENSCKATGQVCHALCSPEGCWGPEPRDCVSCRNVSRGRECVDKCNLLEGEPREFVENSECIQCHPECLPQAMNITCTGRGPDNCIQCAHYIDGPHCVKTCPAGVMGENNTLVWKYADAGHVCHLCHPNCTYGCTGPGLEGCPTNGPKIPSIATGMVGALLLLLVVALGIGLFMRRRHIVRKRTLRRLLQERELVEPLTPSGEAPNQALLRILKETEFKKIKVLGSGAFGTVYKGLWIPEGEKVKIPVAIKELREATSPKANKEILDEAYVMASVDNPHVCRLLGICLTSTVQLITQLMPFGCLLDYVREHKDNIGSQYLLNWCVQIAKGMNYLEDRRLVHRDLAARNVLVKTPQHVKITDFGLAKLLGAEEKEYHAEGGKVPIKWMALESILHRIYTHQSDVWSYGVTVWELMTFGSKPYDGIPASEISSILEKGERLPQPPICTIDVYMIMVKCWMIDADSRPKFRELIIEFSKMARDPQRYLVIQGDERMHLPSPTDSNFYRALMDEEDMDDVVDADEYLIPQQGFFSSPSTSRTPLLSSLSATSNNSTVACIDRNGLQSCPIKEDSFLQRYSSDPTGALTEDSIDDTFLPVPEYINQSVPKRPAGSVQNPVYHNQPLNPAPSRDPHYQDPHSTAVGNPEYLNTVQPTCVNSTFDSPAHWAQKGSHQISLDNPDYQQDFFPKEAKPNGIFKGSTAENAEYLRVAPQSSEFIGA
Chain of Platelet-derived growth factor receptor alpha (P16234 whole entry, the tested form may be a part): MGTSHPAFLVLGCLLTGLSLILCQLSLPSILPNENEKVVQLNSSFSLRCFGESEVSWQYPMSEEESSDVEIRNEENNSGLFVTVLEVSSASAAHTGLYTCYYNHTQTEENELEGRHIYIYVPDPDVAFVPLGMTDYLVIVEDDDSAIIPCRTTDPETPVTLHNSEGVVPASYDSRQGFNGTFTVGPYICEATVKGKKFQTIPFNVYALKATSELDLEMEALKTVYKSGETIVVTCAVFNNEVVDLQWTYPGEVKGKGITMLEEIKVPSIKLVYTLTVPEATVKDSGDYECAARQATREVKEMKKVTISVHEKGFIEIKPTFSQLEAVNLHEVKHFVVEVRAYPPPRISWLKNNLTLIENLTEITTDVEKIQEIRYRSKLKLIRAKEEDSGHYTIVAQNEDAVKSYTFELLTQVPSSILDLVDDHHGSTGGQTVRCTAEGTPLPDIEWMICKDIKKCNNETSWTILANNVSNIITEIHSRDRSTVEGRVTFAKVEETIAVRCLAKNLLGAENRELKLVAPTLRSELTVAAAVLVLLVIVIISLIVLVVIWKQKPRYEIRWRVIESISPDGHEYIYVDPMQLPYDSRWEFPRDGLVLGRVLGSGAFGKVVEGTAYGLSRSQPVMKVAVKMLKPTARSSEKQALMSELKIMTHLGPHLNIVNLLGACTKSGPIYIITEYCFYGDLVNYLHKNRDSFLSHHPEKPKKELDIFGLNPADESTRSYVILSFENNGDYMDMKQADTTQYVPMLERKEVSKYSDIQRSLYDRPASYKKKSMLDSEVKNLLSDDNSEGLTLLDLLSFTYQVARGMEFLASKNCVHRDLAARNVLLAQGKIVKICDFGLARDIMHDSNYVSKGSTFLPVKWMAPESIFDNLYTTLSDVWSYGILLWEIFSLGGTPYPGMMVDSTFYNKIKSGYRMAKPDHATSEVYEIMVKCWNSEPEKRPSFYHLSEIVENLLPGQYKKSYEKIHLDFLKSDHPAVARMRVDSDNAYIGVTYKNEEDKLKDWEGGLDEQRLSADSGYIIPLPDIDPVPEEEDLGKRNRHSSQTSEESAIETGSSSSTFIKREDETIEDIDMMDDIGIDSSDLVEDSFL
Chain of Epithelial discoidin domain-containing receptor 1 (Q08345 whole entry, the tested form may be a part): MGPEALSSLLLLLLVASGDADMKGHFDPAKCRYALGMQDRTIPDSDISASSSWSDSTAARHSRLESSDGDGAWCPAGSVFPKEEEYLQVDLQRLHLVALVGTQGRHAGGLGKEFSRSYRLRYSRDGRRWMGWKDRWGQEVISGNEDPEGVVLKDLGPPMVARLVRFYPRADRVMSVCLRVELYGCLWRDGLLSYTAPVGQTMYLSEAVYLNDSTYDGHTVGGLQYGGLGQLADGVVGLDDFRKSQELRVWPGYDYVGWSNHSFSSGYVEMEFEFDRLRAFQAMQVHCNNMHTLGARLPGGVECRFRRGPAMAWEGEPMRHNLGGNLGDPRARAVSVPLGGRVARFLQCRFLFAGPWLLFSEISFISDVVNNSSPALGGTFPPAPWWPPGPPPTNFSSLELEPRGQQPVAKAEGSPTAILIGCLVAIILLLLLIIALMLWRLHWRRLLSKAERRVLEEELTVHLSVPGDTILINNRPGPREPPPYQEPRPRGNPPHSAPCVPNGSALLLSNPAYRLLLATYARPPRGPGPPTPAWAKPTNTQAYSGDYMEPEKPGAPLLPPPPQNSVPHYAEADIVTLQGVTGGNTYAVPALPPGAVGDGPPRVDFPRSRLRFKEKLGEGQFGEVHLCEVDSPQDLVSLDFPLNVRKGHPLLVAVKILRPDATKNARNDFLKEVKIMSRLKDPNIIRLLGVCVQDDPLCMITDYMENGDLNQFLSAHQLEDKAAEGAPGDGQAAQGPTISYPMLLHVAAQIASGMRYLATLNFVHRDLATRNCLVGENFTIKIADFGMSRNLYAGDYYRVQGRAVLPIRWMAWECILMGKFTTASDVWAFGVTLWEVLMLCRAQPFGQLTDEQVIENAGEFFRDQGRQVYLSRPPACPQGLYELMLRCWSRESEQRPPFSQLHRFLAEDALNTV

Row | SMILES | Activity [1] | pIC50 [2] | pIC50 [3] | Activity [4] | pIC50 [5] | pIC50 [6] | Ratio EC50 [7] | pEC50 [8]
1 | CNc1ncc2c(-c3ccc(N4CCN(C)CC4)nc3)nn(CC3CCCC3)c2n1 | Active | 7.92 | 7.00 | Active | 6.00 | < 5.00 | – | –
2 | Nc1nc(Nc2ccc3c(c2)CC[C@@H](N2CCCC2)CC3)nn1-c1cc2c(nn1)-c1ccccc1CCC2 [BEMCENTINIB] | Active | 8.70 | 7.70 | Active | 7.70 | 5.41 | – | –
3 | CNc1ncc2c(-c3ccc(N4CCNCC4)nc3)nn(CC3CCCC3)c2n1 | – | – | – | – | – | – | 2 | 5.79
4 | CNc1ncc2c(-c3ccc(N4CCNCC4)cc3)nn(Cc3cn(Cc4ccccc4)nn3)c2n1 | – | – | – | – | – | – | <1 | –
